Active and inactive are the calls of the source.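 Rule for the calls: active = cell viability under 70% at any tested concentration, a measure not printed in our tables; inactive = the rest.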
Test system: HEp-2 viability, ATP luminescence (CellTiter-Glo)
Test: HEp-2 viability by ATP luminescence – cell-based, CellTiter-Glo, synthesized compounds, set 7, cytotoxicity control for RSV inhibitor project, dose response (AID 504674)
Summary of the method: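 Times: compound exposure of 6 days at 37 °C, 5% CO2 / System: HEp-2 human cell line, cell viability / Amount: 10,595 HEp-2 cells per well / Detection: CellTiter-Glo luminescence / Evaluation: % viability versus median cell-only wells, CC50 from 4-parameter fit bounded 0–100 / Doses: 8-point twofold dilution series, 50 to 0.39 µM, 0.5% DMSO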

| Structure (SMILES) | CC50 |
| --- | --- |
| Cc1ccc(Cn2c(=O)n(Cc3ccc(C(=O)N4CCOCC4)cc3)c(=O)c3ccccc32)cc1 | 16.6 µM |
| COCCCNC(=O)c1ccc(Cn2c(=O)c3ccc(C(F)(F)F)cc3n(Cc3ccc(C)cc3)c2=O)cc1 | > 50 µM (inactive) |
| COCCNC(=O)c1ccc(Cn2c(=O)c3ccccc3n(Cc3ccc(C)cc3)c2=O)cc1 | > 50 µM (inactive) |
| O=C(NCc1cccc(Cl)c1)C1CCN(S(=O)(=O)c2cccc3nonc23)CC1 | > 50 µM (inactive) |
| Cc1ccc(Cn2c(=O)n(Cc3ccc(C(=O)NC4CCCCC4)cc3)c(=O)c3ccccc32)cc1 | > 50 µM (inactive) |
| COc1ccccc1NC(=O)[C@@H]1CCCN1S(=O)(=O)c1cccc2nonc12 | > 50 µM (inactive) |
| O=C(NCc1ccc(Cl)cc1)C1CCN(S(=O)(=O)c2cccc3nonc23)CC1 | > 50 µM (inactive) |
| COCCCNC(=O)c1ccc(Cn2c(=O)c3ccc(OC)cc3n(Cc3ccc(C)cc3)c2=O)cc1 | 11.7 µM |
| COCCCNC(=O)c1ccc(Cn2c(=O)c3ccc(C)cc3n(Cc3ccc(C)cc3)c2=O)cc1 | > 50 µM (inactive) |
| Cc1ccc(Cn2c(=O)n(Cc3ccc(C(=O)N(C)C)cc3)c(=O)c3ccccc32)cc1 | 11 µM |
| COc1ccc(C)c(NC(=O)[C@@H]2CCCN2S(=O)(=O)c2cccc3cccnc23)c1 | > 50 µM (inactive) |
| Cc1ccc(NC(=O)[C@@H]2CCCN2S(=O)(=O)c2cccc3nonc23)c(C)c1 | > 50 µM (inactive) |
| Cc1ccc(Cl)cc1NC(=O)[C@@H]1CCCN1S(=O)(=O)c1cccc2cccnc12 | 13 µM |
| Cc1ccc(CNC(=O)C2CCN(S(=O)(=O)c3cccc4nonc34)CC2)c(C)c1 | > 50 µM (inactive) |
| Cc1ccc(Cn2c(=O)n(Cc3ccc(C(=O)N4CCCC4)cc3)c(=O)c3ccccc32)cc1 | 4.6 µM |
| Cc1ccc(Cn2c(=O)n(Cc3ccc(C(=O)N4CCCCC4)cc3)c(=O)c3ccccc32)cc1 | 5.12 µM |
